From ChEMBL document CHEMBL1125414, “A novel class of calcium-entry blockers: the 1[[4-(aminoalkoxy)phenyl]sulfonyl]indolizines” (J Med Chem, 1992)

Columns and labels:
[1] = Displacement of [3H]nitrendipine binding to L-type calcium channel of Guinea pig cerebral cortex membranes; format: tissue-based, Cavia porcellus
Rattus norvegicus = species: Rattus norvegicus; test: Molar concentration required to block [Ca2+] induced contraction of K+ depolarized rat aorta by 50%; format: functional
Outline: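 Spiral strips of thoracic aorta from male Wistar rats in modified Krebs solution, 95% O2/5% CO2, 37 °C, depolarized preparation. pD2 taken as negative log molar antagonist concentration reducing maximal contraction by 50%.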

| Structure (SMILES) | IC50 [1] | IC50 (Rattus norvegicus) |
| --- | --- | --- |
| COc1cc(CCNCCCOc2ccc(S(=O)(=O)c3c(C(C)C)cn4ccccc34)cc2)cc(OC)c1 | 0.53 nM | 2.32 nM |
| CC(C)c1cn2ccccc2c1S(=O)(=O)c1ccc(OCCCN(C)C)cc1 | 201 nM | 390 nM |
| CCCCN(CCCC)CCCOc1ccc(S(=O)(=O)c2c(CCC)cn3ccccc23)cc1 | 14 nM | 54.3 nM |
| CCCN(CCC)CCCOc1ccc(S(=O)(=O)c2c(CC)cn3ccccc23)cc1 | 181 nM | 150 nM |
| CCCCN(CCCC)CCOc1ccc(S(=O)(=O)c2c(CC)cn3ccccc23)cc1 | 33 nM | 72.2 nM |
| CCN(CC)CCCOc1ccc(S(=O)(=O)c2c(C(C)C)cn3ccccc23)cc1 | 51 nM | 228 nM |
| CCCCN(CCCC)CCCOc1ccc(S(=O)(=O)c2c(C3CC3)cn3ccccc23)cc1 | 2.5 nM | 10.9 nM |
| CCCCN(CCCC)CCCOc1ccc(S(=O)(=O)c2c(C(C)C)cn3ccccc23)cc1 | 2.1 nM | 21.6 nM |
| COc1ccc(CN(C)CCCOc2ccc(S(=O)(=O)c3c(C(C)C)cn4ccccc34)cc2)cc1OC | 0.62 nM | 3.18 nM |
| COc1ccc(NCCCOc2ccc(S(=O)(=O)c3c(C(C)C)cn4ccccc34)cc2)cc1OC | 383 nM | 396 nM |
| COc1cc(CCN(C)CCCOc2ccc(S(=O)(=O)c3c(C(C)C)cn4ccccc34)cc2)cc(OC)c1OC | 0.6 nM | 2.24 nM |
| CC(C)c1cn2ccccc2c1S(=O)(=O)c1ccc(OCCCN2CCN(c3ccccc3)CC2)cc1 | 14 nM | 205 nM |
| COc1ccc([C@@H]2Sc3ccccc3N(CCN(C)C)C(=O)[C@@H]2OC(C)=O)cc1 [DILTIAZEM] | 59 nM | 303 nM |
| CCCCN(CCCC)CCCCOc1ccc(S(=O)(=O)c2c(C(C)C)cn3ccccc23)cc1 | 1.3 nM | 20.2 nM |
| CCc1cn2ccccc2c1S(=O)(=O)c1ccc(OCCCNCCc2ccc(OC)c(OC)c2)cc1 | 4.6 nM | 11 nM |
| CCCCN(CCCC)CCCCOc1ccc(S(=O)(=O)c2c(CC)cn3ccccc23)cc1 | 4.6 nM | 33.3 nM |
| CCCN(CCC)CCCOc1ccc(S(=O)(=O)c2c(C)cn3ccccc23)cc1 | 648 nM | 957 nM |
| CC(C)c1cn2ccccc2c1S(=O)(=O)c1ccc(OCCCNCc2ccccc2)cc1 | 4.5 nM | 22.8 nM |
| CCCCCN(CCCCC)CCCOc1ccc(S(=O)(=O)c2c(C(C)C)cn3ccccc23)cc1 | 0.89 nM | 89.6 nM |
| CC(C)(C)NCCCOc1ccc(S(=O)(=O)c2c(C(C)(C)C)cn3ccccc23)cc1 | 90 nM | 443 nM |
| CCCCCCCCN(CCCCCCCC)CCCOc1ccc(S(=O)(=O)c2c(C(C)C)cn3ccccc23)cc1 | 6.5 nM | 30100 nM |
| CCCCc1cn2ccccc2c1S(=O)(=O)c1ccc(OCCCN(CCC)CCC)cc1 | 129 nM | 570 nM |
| COc1ccc(CCN(C)CCCOc2ccc(S(=O)(=O)c3c(C(C)C)cn4ccccc34)cc2)cc1 | 8.7 nM | 22.6 nM |
| CC(C)c1cn2ccccc2c1S(=O)(=O)c1ccc(OCCCNCCc2ccccc2)cc1 | 4 nM | 81.5 nM |
| COc1cc(CCN(C)CCCOc2ccc(S(=O)(=O)c3c(C(C)C)cn4ccccc34)cc2)cc(OC)c1 | 0.19 nM | 2.12 nM |
| CCc1cn2ccccc2c1S(=O)(=O)c1ccc(OCCCN(C)CCc2ccc(OC)c(OC)c2)cc1 |  | 13.4 nM |

| Structure (SMILES) | IC50 [1] | IC50 (Rattus norvegicus) |
| --- | --- | --- |
| COc1ccc(CNCCCOc2ccc(S(=O)(=O)c3c(C(C)C)cn4ccccc34)cc2)cc1OC | 1.2 nM | 13 nM |
| CCCCc1cn2ccccc2c1S(=O)(=O)c1ccc(OCCCN(CCCC)CCCC)cc1 | 22 nM | 284 nM |
| COc1ccc(CCN(C)CCCOc2ccc(S(=O)(=O)c3c(C4CC4)cn4ccccc34)cc2)cc1OC | 0.74 nM | 3.9 nM |
| CCN(CC)CCCOc1ccc(S(=O)(=O)c2c(C)cn3ccccc23)cc1 |  | 3390 nM |
| CCCCN(CCCC)CCCOc1ccc(S(=O)(=O)c2c(C(C)(C)C)cn3ccccc23)cc1 | 9.6 nM | 51.9 nM |
| COc1ccc(CCNCCCOc2ccc(S(=O)(=O)c3c(C(C)C)cn4ccccc34)cc2)cc1OC | 1.8 nM | 5.05 nM |
| COc1ccc(CCN(C)CCCOc2ccc(S(=O)(=O)c3c(C(C)C)cn4ccccc34)cc2)cc1OC [FANTOFARONE] | 0.61 nM | 5.6 nM |
| CCCN(CCC)CCCOc1ccc(S(=O)(=O)c2c(C(C)C)cn3ccccc23)cc1 |  | 102 nM |
| CC(C)c1cn2ccccc2c1S(=O)(=O)c1ccc(OCCCN2CCC(c3ccccc3)CC2)cc1 | 6.6 nM | 80.9 nM |
| COC(=O)C1=C(C)NC(C)=C(C(=O)OC)C1c1ccccc1[N+](=O)[O-] [NIFEDIPINE] | 2.5 nM | 1.16 nM |
| CCc1cn2ccccc2c1S(=O)(=O)c1ccc(OCCCN2CCCCC2)cc1 | 274 nM | 357 nM |
| COc1ccc(CN(C)CCCOc2ccc(S(=O)(=O)c3c(C4CC4)cn4ccccc34)cc2)cc1OC | 1.9 nM | 4.7 nM |
| CC(C)(C)NCCCOc1ccc(S(=O)(=O)c2c(C3CC3)cn3ccccc23)cc1 | 43 nM | 66.5 nM |
| CC(C)c1cn2ccccc2c1S(=O)(=O)c1ccc(OCCCNC(C)(C)C)cc1 | 17.2 nM | 41.8 nM |
| COc1cccc(CCN(C)CCCOc2ccc(S(=O)(=O)c3c(C(C)C)cn4ccccc34)cc2)c1 | 2.6 nM | 7.86 nM |
| CCCCCN(CCCCC)CCCOc1ccc(S(=O)(=O)c2c(CC)cn3ccccc23)cc1 | 6.3 nM | 62.4 nM |
| COc1ccc(CN(C)CCCCOc2ccc(S(=O)(=O)c3c(C(C)C)cn4ccccc34)cc2)cc1OC | 4.5 nM | 14.6 nM |
| CCCCN(CCCC)CCCOc1ccc(S(=O)(=O)c2c(C)cn3ccccc23)cc1 | 69 nM | 162 nM |
| CCCCN(CCCC)CCCCCOc1ccc(S(=O)(=O)c2c(CC)cn3ccccc23)cc1 | 20 nM | 97.4 nM |
| COc1ccc(CCN(C)CCCC(C#N)(c2ccc(OC)c(OC)c2)C(C)C)cc1OC (stereo unspecified) | 38 nM | 47.1 nM |
| CCCCN(CCCC)CCCOc1ccc(S(=O)(=O)c2c(CC)cn3ccccc23)cc1 | 14 nM | 31.3 nM |
| CCc1cn2ccccc2c1S(=O)(=O)c1ccc(OCCCNC(C)(C)C)cc1 | 130 nM | 413 nM |
| CCCCN(CCCC)CCCOc1ccc(S(=O)(=O)c2c(-c3ccccc3)cn3ccccc23)cc1 | 156 nM | 1620 nM |
| CCCCN(CCCOc1ccc(S(=O)(=O)c2c(C(C)C)cn3ccccc23)cc1)CCc1ccc(OC)c(OC)c1 | 0.84 nM | 18.7 nM |
| CCCCN(CCCC)CCCOc1ccc(S(=O)(=O)c2c(C3CCCCC3)cn3ccccc23)cc1 | 113 nM | 4070 nM |
| COc1ccc(CCN(C)CCCCOc2ccc(S(=O)(=O)c3c(C(C)C)cn4ccccc34)cc2)cc1OC | 2.3 nM | 21.6 nM |
